This is an account of results in ChEMBL document CHEMBL1124957, “6-Benzoxazinylpyridazin-3-ones: potent, long-acting positive inotrope and peripheral vasodilator agents” (J Med Chem, 1990).

The structures appear in SMILES notation.

As usually defined, the ED50 is the midpoint of the dose-response relation. One may read the IC50 as the concentration that gives 50% inhibition.

For test [1], the system named is Canis familiaris. Briefly: Heart rate (HR) in dog after intravenous dose of 0.470 mg/kg. The format is functional, Canis lupus familiaris. Conditions: dose 0.47 mg/kg. Put shortly: (§1)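 Anesthetized adult mongrel dogs (sodium pentobarbital 45 mg/kg ip), artificially respired; MAP from cannulated femoral artery, infusion into femoral vein. Dopamine standard (10–15 μg/kg/min, 3 min) checked inotropic responsiveness. Compounds dissolved in DMF, diluted to 10% final in saline; stepwise 3–4 increasing doses, each infused over 5 min after prior peak. CF, MAP, HR expressed as % change from predrug control vs cumulative dose.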

For test [2], the system named is Canis familiaris. As to the kind of experiment: Mean arterial blood pressure (MAP) in dog after intravenous dose of 0.470 mg/kg. The test is classed as functional, Canis lupus familiaris. More on the design: unit: % change from predrug control. Conditions: dose 0.47 mg/kg. Put shortly:
as §1

In test [3] the test system is Canis familiaris. Briefly: Effective dose required to increase the myocardial contractile force (CF) 50% above base line when administered intravenously. Conditions: Canis lupus familiaris, Myocardium, iv. The format is functional. Put shortly: (§2)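 Dopamine standard (10–15 μg/kg/min, 3 min) checked inotropic responsiveness. Compounds dissolved in DMF, diluted to 10% final in saline; stepwise 3–4 increasing doses, each infused over 5 min after prior peak. CF, MAP, HR expressed as % change from predrug control vs cumulative dose.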

Test [4] has as its target phosphodiesterase fraction III (Canis familiaris). As to the kind of experiment: Inhibition of cardiac phosphodiesterase-3 isolated from canine heart.
Test [5] concerns Canis familiaris. As to the kind of experiment: Heart rate (HR) in dog after intravenous dose of 0.075 mg/kg. The format is functional, Canis lupus familiaris. Put shortly: as §2
In test [6] the test system is Canis familiaris. Briefly: Mean arterial blood pressure (MAP) in dog after intravenous dose of 0.075 mg/kg. The format is functional, Canis lupus familiaris. The method in brief:
as §2

Test [7] concerns Canis familiaris. Briefly: Myocardial contractile force (CF) in dog after intravenous dose of 0.075 mg/kg. The format is functional, Canis lupus familiaris, Myocardium. Put shortly: as §2
For test [8], the system named is Canis familiaris. Briefly: Heart rate in dog following 1.875 mg/kg i.v. administration. The format is functional, Canis lupus familiaris. Conditions: route intravenous. The method in brief: as §1
Test [9] concerns Canis familiaris. As to the kind of experiment: Mean arterial blood pressure in dog following 1.875 mg/kg i.v. administration. The test is classed as functional, Canis lupus familiaris. Conditions: route intravenous. The method in brief: as §1
The test system of test [10] is Canis familiaris. Briefly: Myocardial contractile force (CF) in dog after intravenous dose of 1.875 mg/kg. The test is classed as functional, Canis lupus familiaris, Myocardium. Put shortly: as §1
The species named for test [11] is Canis familiaris. Briefly: Inotropic and enzyme inhibition effect on heart rate (HR). The format is functional, Canis lupus familiaris.
The test system of test [12] is Canis familiaris. As to the kind of experiment: Myocardial contractile force (CF) in dog after intravenous dose of 0.470 mg/kg. The test is classed as functional, Canis lupus familiaris, Myocardium. Conditions: dose 0.47 mg/kg. The method in brief:
as §1

Test [13] has as its system Canis familiaris. As to the kind of experiment: Mean arterial blood pressure (MAP) in dog after intravenous dose of 0.188 mg/kg. The format is functional, Canis lupus familiaris. The method in brief:
as §1

Test [14] concerns Canis familiaris. Briefly: Heart rate (HR) in dog after intravenous dose of 0.188 mg/kg. The format is functional, Canis lupus familiaris. The method in brief:
as §1

In test [15] the test system is Canis familiaris. Briefly: Myocardial contractile force (CF) in dog after intravenous dose of 0.188 mg/kg. The format is functional, Canis lupus familiaris, Myocardium. Put shortly: as §1

Consider `CC1CC(=O)NN=C1c1ccc2c(c1)N(C)C(=O)C(C)O2` (stereo not given), for which the values for the Activity in [1] and in test [2] were 36 and -15, respectively. Moreover, it took a dose of 0.068 mg/kg to reach the 50% effect level in [3] (ED50). Further, in test [4], the IC50 stood at 6 µM.
For `CC1CC(=O)NN=C1c1ccc2c(c1)OC(C)(C)C(=O)N2` (stereo not given), the Activity is 16 in test [5], -28 in test [6] and 82 in [7]. In [3], this compound registered an ED50 of 0.0162 mg/kg. For the same compound, the IC50 in test [4] turned out to be 4 µM.
`CCCCCN1N=C(c2ccc3c(c2)N(S(C)(=O)=O)CCO3)CCC1=O`: the results for the Activity in test [8], in test [9] and in [10] were -2, -6 and 22, respectively. Besides, the ED50 in test [3] is above 1.88 mg/kg. Also, the IC50 in test [4] worked out at 50 µM.
`CC1CC(=O)NN=C1c1ccc2c(c1)OC(C)(C)C(=O)N2C` (stereo not given): the Activity is 19 in test [5], -14 in [6] and 85 in test [7]. This compound registered an ED50 in [3] of 0.0217 mg/kg. This compound gave an IC50 in [4] of 6 µM.
For `CC(=O)N1CCOc2ccc(C3=NNC(=O)CC3)cc21`, the Activity in test [8] is 20; in test [9] it was -14; in test [10], 121. The compound also yielded an ED50 in test [3] of 0.37 mg/kg. The compound also had an IC50 in test [4] of 100 µM.
As to `Cc1cc(C2=NNC(=O)CC2)c2c(c1)N(C)C(=O)CO2`, the results for the Activity in test [2], in test [11] and in test [12] were 1, 9 and 73, respectively. Also, the ED50 in test [3] turned out to be 0.258 mg/kg. The compound also had an IC50 in test [4] of 26 µM.
`CC1CC(=O)NN=C1c1ccc2c(c1)N(C1CCCC1)C(=O)C(C)O2` (stereo not given): the results for the Activity in test [8], in test [9] and in [10] were 7, -5 and 36, respectively. In addition, the ED50 in [3] is above 1.88 mg/kg. In test [4], this compound gave an IC50 of 8 µM.
Regarding `O=C1CCC(c2ccc(-n3ccnc3)cc2)=NN1` [IMAZODAN], the Activity was -4 in test [13], 8 in [14] and 77 in test [15]. In test [3], this compound displayed an ED50 of 0.0822 mg/kg.
For the compound `CC(=O)N1CCOc2ccc(C3=NNC(=O)CC3C)cc21` (stereo not given), the values for the Activity in test [1], in test [2] and in test [12] were 35, -31 and 135, respectively. It took a dose of 0.056 mg/kg to reach the 50% effect level in test [3] (ED50). In [4], this compound came in with an IC50 of 30 µM.
Consider `O=C1CCC(c2ccc3c(c2)NCCO3)=NN1`, for which the Activity in test [8] is recorded as 15; in [9] it was -17; in test [10] it was 105. The compound also yielded an ED50 in [3] of 0.62 mg/kg. Also, the IC50 in test [4] amounted to 50 µM.
In the case of `CC1CC(=O)NN=C1c1ccc2c(c1)N(S(C)(=O)=O)CCO2` (stereo not given), the Activity in test [1] is on record as 17; in test [2], -1; in [12], 99. For the same compound, it took a dose of 0.148 mg/kg to reach the 50% effect level in test [3] (ED50). The same compound yielded an IC50 in test [4] of 4 µM.
Take `CN1N=C(c2ccc3c(c2)N(S(C)(=O)=O)CCO3)CCC1=O`: the Activity in test [8] amounted to 12; in test [9] it was 0; in test [10], 26. In test [3], the ED50 was above 1.88 mg/kg. This compound also showed an IC50 in test [4] of 100 µM.
In [8], `O=C1CCC(c2ccc3c(c2)NC(=O)CO3)=NN1` returned an Activity of 9. Also, the median effective dose (ED50) in [3] amounted to 0.7 mg/kg. Also, the concentration for half-maximal inhibition (IC50) in test [4] was found to be 630 µM.
Regarding `CC1Oc2ccc(C3=NNC(=O)CC3)cc2NC1=O` (stereo not given), in test [8], the Activity is on record as 24. Besides, in test [3], the 50% effective dose (ED50) was determined as 0.49 mg/kg. For the same compound, the IC50 in test [4] was determined as 14 µM.
Turning to `Cc1cc(C2=NNC(=O)CC2C)c2c(c1)N(C)C(=O)CO2` (stereo not given), the Activity is recorded as 19 in test [8], -17 in test [9] and 98 in [10]. The compound also registered an ED50 in test [3] of 0.75 mg/kg. The compound also showed an IC50 in test [4] of 7.5 µM.
As to `CS(=O)(=O)N1CCOc2ccc(C3=NNC(=O)CC3)cc21`, the Activity in [8] is 24; in test [9], -14; in test [10], 76. Also, the ED50 in test [3] turned out to be 1.33 mg/kg. For the same compound, the IC50 in test [4] worked out at 9.5 µM.
`C=CCN1N=C(c2ccc3c(c2)N(S(C)(=O)=O)CCO3)CCC1=O`: the Activity was 10 in test [8], 4 in [9] and 37 in [10]. Also, the ED50 in [3] is above 1.88 mg/kg.
On to `CC1(C)Oc2ccc(C3=NNC(=O)CC3)cc2NC1=O`, for which the results for the Activity in [8], in test [9] and in [10] were 14, -6 and 113, respectively. The same compound yielded an ED50 in test [3] of 0.65 mg/kg. The half-inhibitory concentration (IC50) in [4] turned out to be 23 µM.
In the case of `Cc1cc2c(c(C3=NNC(=O)CC3)c1)OCC(=O)N2`, the Activity was 2 in test [8], -12 in [9] and 32 in test [10]. This compound gave an ED50 in test [3] above 1.88 mg/kg. The same compound registered a half-maximal inhibitory concentration (IC50) in [4] of 31 µM.
Turning to `CC1CC(=O)NN=C1c1ccc2c(c1)OC(C)C(=O)N2` (stereo not given), the Activity is reported as 23 in [5], -17 in test [6] and 154 in test [7]. In [3], this compound displayed an ED50 of 0.0054 mg/kg. The same compound returned a concentration for half-maximal inhibition (IC50) in [4] of 4 µM.
Take `CS(=O)(=O)N1CCOc2ccc(C3=NN(c4ccccc4)C(=O)CC3)cc21`: the values for the Activity in [8], in test [9] and in [10] were 6, 9 and 30, respectively. Besides, the ED50 in test [3] is above 1.88 mg/kg. In test [4], this compound came in with an IC50 of 200 µM.
As for `CC1CC(=O)NN=C1c1ccc2c(c1)NCCO2` (stereo not given), the figures for the Activity in test [1], in test [2] and in test [12] were 44, -11 and 149, respectively. In test [3], this compound showed an ED50 of 0.056 mg/kg. This compound yielded a half-inhibitory concentration (IC50) in [4] of 6 µM.
As to `CC1CC(=O)NN=C1c1ccc2c(c1)NC(=O)C(C)O2` (stereo not given), the Activity in test [1] is listed as 18; in test [2], -10; in test [12], 157. In test [3], the ED50 was 0.07 mg/kg. For the same compound, in test [4], the IC50 came out at 5 µM.
As to `Cc1cc2c(c(C3=NNC(=O)CC3C)c1)OCC(=O)N2` (stereo not given), the Activity is 8 in [8], -15 in [9] and 51 in test [10]. This compound also came in with an ED50 in [3] of 1.8 mg/kg. In test [4], this compound showed an IC50 of 28 µM.
Regarding `CN1C(=O)COc2ccc(C3=NNC(=O)CC3)cc21`, the Activity is 13 in test [1] and -4 in test [2]. For the same compound, in [3], the 50% effect level (ED50) was put at a dose of 0.279 mg/kg. The compound further had an IC50 in test [4] of 18 µM.
`CC1CC(=O)NN=C1c1ccc2c(c1)NC(=O)CO2` (stereo not given): the Activity in test [1] is 26; in test [2] it was -14. Also, the 50% effect level in [3] (ED50) was put at a dose of 0.077 mg/kg. In [4], the IC50 was found to be 2 µM.
Turning to `Cc1cc2c(cc1C1=NNC(=O)CC1C)NC(=O)CO2` (stereo not given), the Activity in [1] was 20; in [2] it was -4. It took a dose of 0.137 mg/kg to reach the 50% effect level in test [3] (ED50). Further, the IC50 in [4] came out at 20 µM.
Turning to `CC1CC(=O)NN=C1c1ccc2c(c1)N(C(C)C)C(=O)C(C)O2` (stereo not given), the Activity is given as 8 in test [8], -16 in [9] and 83 in test [10]. The ED50 in test [3] stood at 0.47 mg/kg. The compound also yielded an IC50 in test [4] of 5 µM.
